Data published in ChEMBL document CHEMBL1129535, “Antitumor agents. 164. Podophenazine, 2'',3''-dichloropodophenazine, benzopodophenazine, and their 4 beta-p-nitroaniline derivatives as novel DNA topoisomerase II inhibitors” (J Med Chem, 1996).

Columns and labels:
[1] = system: KB; experiment: Growth inhibitory activity (antiproliferative) against KB cell lines; assay type: functional, cell-based; conditions: Homo sapiens
Procedure, shortened: (§1)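 Cells (50 000 or 5000 per well) were seeded and left overnight. Compound was diluted from DMSO stocks into medium at 2× final and added in duplicate. After 2 days the cells were trypsinized and suspended in PBS with 0.5% trypan blue. Viable cells, those not staining blue, were counted by hemacytometer. IC50 was read graphically. KB/7d is an etoposide-selected multidrug-resistant subclone with reduced topoisomerase II.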

[2] = system: KB; experiment: Growth inhibitory activity (antiproliferative) against KB/7d cell lines; assay type: functional, cell-based; conditions: Homo sapiens; procedure, shortened: as §1
[3] = system: Nucleic Acid; experiment: Stimulation of in vitro Topoisomerase II-Linked DNA Complex Formation and Interference with Etoposide-Induced Cleavage at concentration 1 uM; assay type: functional
Procedure, shortened: (§2)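 Buffer: 30 mM Tris-HCl pH 7.6, 60 mM KCl, 8 mM MgCl2, 3 mM ATP, 15 mM β-mercaptoethanol and 30 μg/mL BSA, with 4 U topoisomerase II. Reactions ran 30 min at 37 °C. Protein-linked DNA was K+/SDS-precipitated and counted (cpm), mean ± SD of 2–4 determinations.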

[4] = system: Nucleic Acid; experiment: Stimulation of in vitro Topoisomerase II-Linked DNA Complex Formation and Interference with Etoposide-Induced Cleavage at concentration 100 uM; assay type: functional; procedure, shortened: as §2
[5] = The differential toxicity ratio was defined as IC50(KB/7d)/IC50(KB); assay type: functional
Procedure, shortened: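 The ratio IC50(KB/7d)/IC50(KB) uses IC50s from 2-day treatments scored by trypan-blue-excluding hemacytometer counts. KB/7d is an etoposide-selected subclone with reduced topoisomerase II.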

[6] = system: Nucleic Acid; experiment: Stimulation of in vitro Topoisomerase II-Linked DNA Complex Formation and Interference with Etoposide-Induced Cleavage at concentration 50 uM; assay type: functional; procedure, shortened: as §2

IC50 [1]	IC50 [2]	cpm [3]	cpm [4]	cpm [6]	Compound	Ratio [5]
0.11 µM	0.56 µM	320	446	309	COc1cc([C@@H]2c3cc4nc5ccccc5nc4cc3[C@@H](Nc3ccc([N+](=O)[O-])cc3)[C@H]3COC(=O)[C@H]23)cc(OC)c1O	5
0.48 µM	10.6 µM	105	101	103	COc1cc([C@@H]2c3cc4nc5cc(Cl)c(Cl)cc5nc4cc3[C@@H](Nc3ccc([N+](=O)[O-])cc3)[C@H]3COC(=O)[C@H]23)cc(OC)c1O	22
6.63 µM	–	–	–	–	COc1cc([C@@H]2c3cc4nc5cc6ccccc6cc5nc4cc3[C@@H](Nc3ccc([N+](=O)[O-])cc3)[C@H]3COC(=O)[C@H]23)cc(OC)c1O	–

The remaining lines, values behind:

Compound	IC50 [1]	IC50 [2]	cpm [3]	cpm [4]	cpm [6]	Ratio [5]
COc1cc([C@@H]2c3cc4nc5cc(Cl)c(Cl)cc5nc4cc3[C@H](O)[C@H]3COC(=O)[C@H]23)cc(OC)c1OC	13.3 µM	9.2 µM	–	–	–	–
COc1cc([C@@H]2c3cc(O)c(O)cc3[C@@H](Nc3ccc([N+](=O)[O-])cc3)[C@H]3COC(=O)[C@H]23)cc(OC)c1O	0.42 µM	16.6 µM	–	–	661	39
COc1cc([C@@H]2c3cc4c(cc3[C@@H](Nc3ccc([N+](=O)[O-])cc3)[C@H]3COC(=O)[C@H]23)OCO4)cc(OC)c1O	0.032 µM	0.55 µM	–	–	2930	17 KB 7d-1
COc1cc([C@@H]2c3cc4nc5ccccc5nc4cc3[C@H](O)[C@H]3COC(=O)[C@H]23)cc(OC)c1OC	23.4 µM	6.21 µM	–	–	–	–
COc1cc([C@@H]2c3cc4c(cc3[C@@H](O[C@@H]3O[C@@H]5CO[C@@H](C)O[C@H]5[C@H](O)[C@H]3O)[C@H]3COC(=O)[C@H]23)OCO4)cc(OC)c1O [ETOPOSIDE]	0.164 µM	23.8 µM	216	1840	2460	145
